Data published in ChEMBL document CHEMBL1141876, “Quinols as novel therapeutic agents. 2.(1) 4-(1-Arylsulfonylindol-2-yl)-4-hydroxycyclohexa-2,5-dien-1-ones and related agents as potent and selective antitumor agents” (2005).

Key:
Type in all cases: functional
[1] = tested on: Panel NCI-60 (60 carcinoma cell lines); experiment: Mean in vitro GI50 value against 60 human cancer cell line was determined
HCT-116 = experiment: Mean in vitro LC50 value against human HCT116 cell line was determined; details: read-out: LC50 (the source's name)
How it was run: (§1)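 NCI 60-cell-line screen. Cells seeded at densities suited to each line's growth and left drug-free for 24 h. Agents then added at five 10-fold dilutions, top concentration 100 μM, for 48 h. Cellular protein measured by sulforhodamine B colorimetry. LC50 read from these curves; for line 1 it is averaged across the 60 lines.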

RXF 393 = experiment: Mean in vitro LC50 value against human RXF 393 cell line was determined; details: read-out: LC50 (the source's name); how it was run: as §1
[2] = tested on: Panel NCI-60 (60 carcinoma cell lines); experiment: Mean in vitro LC50 value against 60 human cancer cell line was determined; details: read-out: LC50 (the source's name); how it was run: as §1
U-251 = experiment: Mean in vitro LC50 value against human U251 cell line was determined; details: read-out: LC50 (the source's name); how it was run: as §1
UO-31 = experiment: Mean in vitro LC50 value against human UO-31 cell line was determined; details: read-out: LC50 (the source's name); how it was run: as §1
CAKI-1 = experiment: Mean in vitro LC50 value against human CAKI-1 cell line was determined; details: read-out: LC50 (the source's name); how it was run: as §1
LOX IMVI = experiment: Mean in vitro LC50 value against human LOX IMVI cell line was determined; details: read-out: LC50 (the source's name); how it was run: as §1
ACHN = experiment: Mean in vitro LC50 value against human ACHN cell line was determined; details: read-out: LC50 (the source's name); how it was run: as §1
UACC-62 = experiment: Mean in vitro LC50 value against human UACC-62 cell line was determined; details: read-out: LC50 (the source's name); how it was run: as §1

SMILES | GI50 [1] [nM] | CC50 (HCT-116) [nM] | CC50 (RXF 393) [nM] | CC50 [2] [nM] | CC50 (U-251) [nM] | CC50 (UO-31) [nM] | CC50 (CAKI-1) [nM] | CC50 (LOX IMVI) [nM] | CC50 (ACHN) [nM] | CC50 (UACC-62) [nM]
O=C1C=CC(O)(c2nc3ccccc3s2)C=C1 | 230 | 430 | 580 | 3390 |  |  |  |  |  | 
CC(C)c1cc(C(C)C)c(S(=O)(=O)n2c(C3(O)C=CC(=O)C=C3)cc3ccccc32)c(C(C)C)c1 | 430 | 550 | 780 | 11200 |  |  |  |  |  | 
O=C1C=CC(O)(c2cc3ccccc3[nH]2)C=C1 | 1380 | 5130 | 3390 | 24000 |  |  |  |  |  | 
O=C1C=CC(O)(c2cc3ccccc3n2S(=O)(=O)c2ccc3ccccc3c2)C=C1 | 190 | 370 |  | 5620 | 510 |  |  |  |  | 
O=C1C=CC(O)(c2cc3ccccc3n2S(=O)(=O)c2ccc(F)cc2)C=C1 | 230 | 360 |  | 7760 |  | 630 |  |  |  | 
O=C1C=CC(O)(c2cc3ccccc3n2S(=O)(=O)c2ccccc2)C=C1 | 39 |  |  | 2950 |  |  | 53 |  |  | 
Cc1ccc(S(=O)(=O)n2c(C3(O)C=CC(=O)C=C3)cc3ccccc32)cc1 | 110 | 48 |  | 7240 |  |  |  | 230 |  | 
COc1ccc2c(c1)cc(C1(O)C=CC(=O)C=C1)n2S(=O)(=O)c1ccccc1 | 130 |  |  | 6170 |  |  |  | 470 | 450 | 
O=C1C=CC(O)(c2nc3ccccc3[nH]2)C=C1 | 870 | 1860 |  | 13200 |  |  |  |  |  | 1410
COc1ccc(S(=O)(=O)n2c(C3(O)C=CC(=O)C=C3)cc3ccccc32)cc1 | 160 | 110 |  | 6310 |  |  |  | 380 |  | 
O=C1C=CC(O)(c2cc3ccccc3n2S(=O)(=O)c2ccccc2)c2ccccc21 (stereo not given) | 450 | 790 |  | 7760 |  |  |  | 780 |  | 
O=C1C=CC(O)(c2cc3ccc(F)cc3n2S(=O)(=O)c2ccccc2)C=C1 | 16 | < 10 |  | 2240 |  |  |  |  | 20 | 
Cc1ccc(S(=O)(=O)n2c(C3(O)C=CC(=O)c4ccccc43)cc3ccccc32)cc1 (stereo not given) | 390 | 450 |  | 5620 |  |  |  | 720 |  | 
O=C1C=CC(O)(c2cc3cc(F)ccc3n2S(=O)(=O)c2ccccc2)C=C1 | 66 | 50 |  | 3230 |  |  |  | 63 |  | 
